{
  "source": "paper PMC11908206",
  "about": "(bioRxiv, 2025)",
  "key": {"[1]": {"system": "Apc^Q1405X small intestinal organoids", "assay": "RNA-seq and GSEA of ApcQ1405X small intestinal organoids", "type": "cell-based, mouse", "settings": "250nM G007-LK or 500nM TDI-012804, 3 days; for transcriptional response (RNA-seq), Tnks1 KO: ApcQ1405X/Tnks1 KO organoids; for transcriptional response (RNA-seq), Tnks1 WT: ApcQ1405X/Tnks1 WT organoids", "procedure,_shortened": "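Organoids plated at one six-well per condition in EN medium (basal Advanced DMEM/F12 with EGF 40 ng/ml and LDN 50 nM). Medium contained DMSO or test compound at 250 nM or 500 nM, then harvested for RNA isolation and sequencing.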"}, "[2]": {"system": "OVCAR4 cells", "assay": "Colony forming assay, OVCAR4", "type": "cell-based, human"}, "[3]": {"system": "ApcQ1405X small intestinal organoids", "assay": "Organoid viability", "type": "cell-based, mouse", "settings": "all Tnks1 genotypes, 6 days"}, "[4]": {"system": "ApcQ1405X small intestinal organoids", "assay": "Organoid viability", "type": "cell-based, mouse", "settings": "250nM", "procedure,_shortened": "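Mouse ApcQ1405X small-intestinal organoids plated at high density in Matrigel, two wells per condition, in EN medium (EGF 40 ng/ml, LDN 50 nM) containing DMSO or 250 nM compound. Medium changed every 2 days. Every 4 days, alamarBlue added to one well and fluorescence read; the other well passaged 1:2 into the same condition. Run for 20 days; n = 3, mean with SEM.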"}, "[5]": {"system": "TOPFlash reporter in DLD1 cells", "assay": "TOPFlash WNT transcriptional reporter in TNKS1 isogenic DLD1 cells", "type": "cell-based", "settings": "Homo sapiens, DLD-1, read-out: TOP-Flash reporter EC50"}, "[6]": {"system": "AXIN1 in DLD1 cells", "assay": "Western blot of endogenous AXIN1 in TNKS1 isogenic DLD1 cells", "type": "cell-based", "settings": "500nM or 250nM, 24h", "procedure,_shortened": "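DLD1 TNKS1-edited clones made by Cas9 and TNKS1 sgRNA transduction with drug selection, then single-cell cloning by limiting dilution. For blotting, 700,000 cells/well were allowed to adhere 24h and treated with compound for 24h. Lysis in RIPA buffer on ice for 20 min; 20 µg protein per sample blotted for AXIN1; band intensity quantified.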"}, "[7]": {"target": "PARP1 (Homo sapiens, UniProt P09874)", "sequence (P09874 whole entry, species assumed)": "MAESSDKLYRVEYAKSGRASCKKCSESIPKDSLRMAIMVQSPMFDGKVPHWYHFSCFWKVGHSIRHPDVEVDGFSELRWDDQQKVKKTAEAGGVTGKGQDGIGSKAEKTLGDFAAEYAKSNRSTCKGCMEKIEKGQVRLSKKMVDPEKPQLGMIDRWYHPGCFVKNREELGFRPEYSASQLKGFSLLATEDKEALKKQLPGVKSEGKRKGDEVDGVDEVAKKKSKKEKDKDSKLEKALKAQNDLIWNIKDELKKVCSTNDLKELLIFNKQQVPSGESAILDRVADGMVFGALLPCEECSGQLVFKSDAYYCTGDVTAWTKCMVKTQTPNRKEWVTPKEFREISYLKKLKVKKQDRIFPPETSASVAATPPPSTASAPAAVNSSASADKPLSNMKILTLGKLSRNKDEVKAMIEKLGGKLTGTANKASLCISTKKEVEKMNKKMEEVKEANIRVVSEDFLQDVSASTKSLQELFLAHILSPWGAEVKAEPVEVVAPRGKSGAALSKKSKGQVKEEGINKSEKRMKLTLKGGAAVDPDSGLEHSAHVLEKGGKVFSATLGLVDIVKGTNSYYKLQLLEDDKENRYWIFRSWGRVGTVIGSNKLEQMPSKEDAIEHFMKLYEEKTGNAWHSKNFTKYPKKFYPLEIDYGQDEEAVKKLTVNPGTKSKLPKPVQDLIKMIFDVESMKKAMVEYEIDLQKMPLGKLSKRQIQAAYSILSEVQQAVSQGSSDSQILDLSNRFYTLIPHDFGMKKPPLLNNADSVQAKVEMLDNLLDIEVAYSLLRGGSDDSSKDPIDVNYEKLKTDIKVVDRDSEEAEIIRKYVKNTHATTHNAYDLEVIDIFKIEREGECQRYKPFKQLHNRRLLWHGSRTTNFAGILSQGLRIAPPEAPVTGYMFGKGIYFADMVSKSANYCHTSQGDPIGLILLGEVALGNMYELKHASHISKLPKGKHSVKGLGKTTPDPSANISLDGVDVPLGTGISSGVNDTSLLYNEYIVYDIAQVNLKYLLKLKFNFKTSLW", "assay": "PARP1 inhibition", "type": "biochemical", "settings": "Fig. S9"}, "[8]": {"target": "PARP2 (Homo sapiens, UniProt Q9UGN5)", "sequence (Q9UGN5 whole entry, species assumed)": "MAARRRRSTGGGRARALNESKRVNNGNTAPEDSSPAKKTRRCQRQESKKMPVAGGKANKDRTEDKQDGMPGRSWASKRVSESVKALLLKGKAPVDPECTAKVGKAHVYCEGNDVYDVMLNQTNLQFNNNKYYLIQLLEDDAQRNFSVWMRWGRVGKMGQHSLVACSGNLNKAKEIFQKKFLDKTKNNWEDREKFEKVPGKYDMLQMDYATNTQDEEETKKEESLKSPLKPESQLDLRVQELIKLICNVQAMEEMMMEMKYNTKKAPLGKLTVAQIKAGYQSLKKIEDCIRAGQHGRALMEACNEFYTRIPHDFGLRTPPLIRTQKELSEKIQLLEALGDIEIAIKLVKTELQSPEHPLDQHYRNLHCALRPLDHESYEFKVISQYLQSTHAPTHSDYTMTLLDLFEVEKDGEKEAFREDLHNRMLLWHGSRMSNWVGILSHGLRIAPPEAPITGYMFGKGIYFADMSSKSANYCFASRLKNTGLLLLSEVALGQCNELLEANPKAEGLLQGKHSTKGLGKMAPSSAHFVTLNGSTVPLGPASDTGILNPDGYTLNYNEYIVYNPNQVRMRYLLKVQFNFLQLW", "assay": "PARP2 inhibition", "type": "biochemical", "settings": "Fig. S9"}, "[9]": {"target": "T1, PARP3 (Homo sapiens, UniProt Q9Y6F1)", "T1 sequence (Q9Y6F1 1-533)": "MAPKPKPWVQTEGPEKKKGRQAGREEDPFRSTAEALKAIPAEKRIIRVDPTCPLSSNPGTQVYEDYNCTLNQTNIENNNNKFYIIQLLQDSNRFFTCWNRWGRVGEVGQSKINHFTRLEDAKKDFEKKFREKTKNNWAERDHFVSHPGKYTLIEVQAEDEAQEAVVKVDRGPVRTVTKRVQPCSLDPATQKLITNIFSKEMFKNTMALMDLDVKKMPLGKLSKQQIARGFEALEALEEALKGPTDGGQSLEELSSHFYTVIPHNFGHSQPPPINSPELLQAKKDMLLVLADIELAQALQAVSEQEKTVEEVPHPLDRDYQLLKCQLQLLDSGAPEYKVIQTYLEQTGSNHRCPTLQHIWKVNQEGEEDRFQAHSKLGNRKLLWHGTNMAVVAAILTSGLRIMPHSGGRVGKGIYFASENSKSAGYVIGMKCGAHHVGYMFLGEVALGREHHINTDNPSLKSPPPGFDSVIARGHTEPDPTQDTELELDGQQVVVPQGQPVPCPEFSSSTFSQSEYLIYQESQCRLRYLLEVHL", "assay": "PARP3 inhibition", "type": "biochemical", "settings": "Fig. S9"}, "[10]": {"system": "TNKS2^WT, TNKS2^L1136Y and TNKS1 SAM-PARP domains", "assay": "In vitro PARylation assay with purified SAM-PARP domains", "type": "biochemical"}, "[11]": {"system": "AXIN1 in TNKS1^KO DLD1 cells", "type": "cell-based", "settings": "24h"}, "[12]": {"system": "AXIN1 in SW403 cells", "assay": "Western blot of AXIN1 in SW403 cells", "type": "cell-based, human", "settings": "SW403 (8p heterozygous), 250nM, 24h", "procedure,_shortened": "(§1)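 Cells grown in RPMI-1640 with 10% FBS; 700,000 per well seeded and allowed to adhere 24h. Exposed to 250 nM compound for 24h, then lysed in RIPA buffer on ice for 20 min and cleared at 15,000 rpm for 10 min. 20 µg protein per lane probed for AXIN1; band intensity quantified.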"}, "[13]": {"system": "AXIN1 in H23 cells", "assay": "Western blot of AXIN1 in H23 cells", "type": "cell-based, human", "settings": "8p diploid H23, 250nM, 24h", "procedure,_shortened": "as §1"}, "[14]": {"system": "H23 cells", "assay": "Colony forming assay, H23", "type": "cell-based, human"}, "[15]": {"system": "ApcQ1405X/KrasG13D/p53Q97X small intestinal organoids", "assay": "Organoid viability", "type": "cell-based, mouse", "settings": "six days"}, "[16]": {"system": "ApcQ1405X/KrasG12D/p53Q97X small intestinal organoids", "assay": "Organoid viability", "type": "cell-based, mouse", "settings": "six days"}},
  "data": [
    {"molecule": "CS(=O)(=O)c1ccc(-c2nnc(/C=C/c3nnc(-c4ccc(C#N)cc4)o3)n2-c2ccccc2Cl)nc1", "note": "[G007-LK, reference compound]", "values": [
      {"measurement": "transcriptional response (RNA-seq), Tnks1 KO", "setting": "[1]", "value": "broad transcriptional changes"},
      {"measurement": "transcriptional response (RNA-seq), Tnks1 WT", "setting": "[1]", "value": "broad transcriptional changes"},
      {"measurement": "colony formation, OVCAR4", "setting": "[2]; OVCAR4, 250nM, with or without Palbociclib", "value": "sensitive"},
      {"measurement": "organoid proliferation (organoid area and AlamarBlue)", "setting": "[3]", "value": "robust suppression of proliferation across all Tnks1 genotypes"},
      {"measurement": "organoid growth over 20 days", "setting": "[4]; ApcQ1405X organoids", "value": "robust suppression of organoid growth"}
    ]},
    {"molecule": "COc1cc(-c2ccccc2)ncc1C(=O)Nc1ccc2c(=O)[nH]c(-c3ccc(C(C)(C)O)cc3)nc2c1", "note": "[TDI-012804, COC1=C(C=NC(=C1)C1=CC=CC=C1)C(=O)NC1=CC=C2C(=O)NC(=NC2=C1)C1=CC=C(C=C1)C(C)(C)O]", "values": [
      {"measurement": "EC50", "setting": "[5]", "value": "< 0.1", "unit": "µM"},
      {"measurement": "endogenous AXIN1 protein (western blot), TNKS1 HET", "setting": "[6]; DLD1 TNKS1 HET", "value": "marked stabilization"},
      {"measurement": "endogenous AXIN1 protein (western blot), TNKS1 KO", "setting": "[6]; DLD1 TNKS1 KO", "value": "marked stabilization"},
      {"measurement": "endogenous AXIN1 protein (western blot), TNKS1 diploid", "setting": "[6]; DLD1 TNKS1 diploid controls", "value": "minimal increase"},
      {"measurement": "inhibition of PARP1", "setting": "[7]", "value": "no inhibition"},
      {"measurement": "inhibition of PARP2", "setting": "[8]", "value": "no inhibition"},
      {"measurement": "inhibition of PARP3", "setting": "[9]", "value": "no inhibition"},
      {"measurement": "effect of L1136Y mutation on potency against TNKS2", "setting": "[10]", "value": "significantly reduced the potency"},
      {"measurement": "AXIN1 protein (western blot), TNKS1 KO", "setting": "[11]; TNKS1 KO DLD1, 250nM", "value": "increased AXIN1 protein"},
      {"measurement": "AXIN1 protein (western blot), TNKS1 KO/TNKS2 WT", "setting": "[11]; TNKS1 KO DLD1 expressing TNKS2 WT cDNA, 250nM", "value": "increased AXIN1 protein"},
      {"measurement": "transcriptional response (RNA-seq), Tnks1 KO", "setting": "[1]", "value": "near-identical overall transcriptional response to G007-LK treated cultures"},
      {"measurement": "transcriptional response (RNA-seq), Tnks1 WT", "setting": "[1]", "value": "no significant gene expression changes"},
      {"measurement": "AXIN1 protein (western blot), SW403", "setting": "[12]", "value": "induced AXIN1 stabilization to similar levels as the pan-TNKS inhibitor G007-LK"},
      {"measurement": "AXIN1 protein (western blot), H23", "setting": "[13]", "value": "did not induce AXIN1 stabilization"},
      {"measurement": "colony formation, H23", "setting": "[14]; 8p diploid H23, 250nM", "value": "nor suppress colony formation"},
      {"measurement": "colony formation, H23 with suppression of TNKS1", "setting": "[14]; H23 shTNKS1, 250nM, further enhanced with Palbociclib", "value": "significant sensitization"},
      {"measurement": "colony formation, OVCAR4 TNKS1-depleted", "setting": "[2]; OVCAR4 shTNKS1, 250nM", "value": "significantly reduced"},
      {"measurement": "organoid proliferation over 20 days, Tnks1 HET", "setting": "[4]; ApcQ1405X Tnks1 HET organoids", "value": "significant reduction in proliferation"},
      {"measurement": "organoid proliferation over 20 days, Tnks1 KO", "setting": "[4]; ApcQ1405X Tnks1 KO organoids", "value": "significant reduction in proliferation"},
      {"measurement": "toxicity to Tnks1 KO compared to Tnks1 WT AKP-G13D organoids", "setting": "[15]", "value": "selectively toxic"},
      {"measurement": "toxicity to Tnks1 KO compared to Tnks1 WT AKP-G12D organoids", "setting": "[16]", "value": "selectively toxic"}
    ]}
  ]
}
